Measured values reported in ChEMBL document CHEMBL1641515, “Inhibition of secreted phospholipases A₂ by 2-oxoamides based on α-amino acids: Synthesis, in vitro evaluation and molecular docking calculations” (Bioorg Med Chem, 2011).

Assays:
[1] = target: T1, Phospholipase A2, membrane associated (Homo sapiens, UniProt P14555); assay: Inhibition of human group 2A sPLA2 by fluorescence assay
T1 sequence (P14555 whole entry): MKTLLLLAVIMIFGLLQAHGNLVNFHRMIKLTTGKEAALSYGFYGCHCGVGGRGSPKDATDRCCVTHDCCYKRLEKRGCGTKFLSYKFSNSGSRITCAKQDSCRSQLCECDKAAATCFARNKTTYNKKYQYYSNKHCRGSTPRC
Procedure, shortened: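 Continuous fluorimetric assay with recombinant human GIIA sPLA2 (6 ng/well) on pyrPG vesicles, pH 8.0 Tris buffer with Ca2+, KCl and BSA. Readout at ex 342/em 395 nm, initial slopes. […] Nonlinear variable-slope sigmoidal fit gives IC50; mean of duplicate or triplicate analyses with SD.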

Phospholipase A2 group V [2] = target: T2, Phospholipase A2 group V (Homo sapiens, UniProt P39877); assay: Inhibition of human group 5 sPLA2 by fluorescence assay
T2 sequence (P39877 whole entry): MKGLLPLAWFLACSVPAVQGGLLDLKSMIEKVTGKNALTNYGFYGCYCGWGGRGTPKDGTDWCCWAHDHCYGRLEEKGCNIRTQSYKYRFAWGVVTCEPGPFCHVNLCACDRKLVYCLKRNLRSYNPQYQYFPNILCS
Procedure, shortened: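 Recombinant human GV sPLA2 (12.5 ng/well) with pyrPG vesicle substrate in Tris-HCl pH 8.0, KCl, CaCl2 and BSA. Monitored by fluorescence (342/395 nm), using initial slopes. […] IC50 by variable-slope sigmoidal regression on log concentration; duplicate or triplicate runs, mean with SD.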

[3] = target: T3, Group 10 secretory phospholipase A2 (Homo sapiens) (UniProt O15496); assay: Inhibition of human group 10 sPLA2 at […] by fluorescence assay
T3 sequence (whole entry): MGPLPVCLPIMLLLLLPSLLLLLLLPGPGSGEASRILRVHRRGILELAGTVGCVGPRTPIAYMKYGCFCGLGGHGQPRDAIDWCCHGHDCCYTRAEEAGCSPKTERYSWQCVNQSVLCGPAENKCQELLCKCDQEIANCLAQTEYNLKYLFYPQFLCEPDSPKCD

[4] = target: T4, Phospholipase A2, membrane associated (Mus musculus, UniProt P31482); assay: Inhibition of mouse group 2A sPLA2 by fluorescence assay
T4 sequence (P31482 whole entry): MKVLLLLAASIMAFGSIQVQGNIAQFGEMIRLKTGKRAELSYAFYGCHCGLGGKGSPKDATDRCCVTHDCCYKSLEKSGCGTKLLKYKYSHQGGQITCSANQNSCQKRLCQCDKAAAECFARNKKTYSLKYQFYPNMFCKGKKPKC

Phospholipase A2 group V [5] = target: T5, Phospholipase A2 group V (Mus musculus, UniProt P97391); assay: Inhibition of mouse group 5 sPLA2 by fluorescence assay
T5 sequence (P97391 whole entry): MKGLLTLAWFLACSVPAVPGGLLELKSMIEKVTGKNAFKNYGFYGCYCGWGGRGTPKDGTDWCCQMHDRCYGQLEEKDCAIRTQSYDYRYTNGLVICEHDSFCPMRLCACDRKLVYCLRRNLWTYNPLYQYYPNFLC

[6] = target: T6, Group 10 secretory phospholipase A2 (Mus musculus) (UniProt Q9QXX3); assay: Inhibition of mouse group 10 sPLA2 by fluorescence assay; conditions: concentration not given here
T6 sequence (whole entry): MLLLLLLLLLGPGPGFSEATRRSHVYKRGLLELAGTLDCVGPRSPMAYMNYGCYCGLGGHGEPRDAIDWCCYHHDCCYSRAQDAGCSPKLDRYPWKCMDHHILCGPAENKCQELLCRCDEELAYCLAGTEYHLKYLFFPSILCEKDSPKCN
Procedure, shortened: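 Mouse GX sPLA2, recombinant, 10.7 ng per well, in 50 mM Tris-HCl pH 8.0 with 50 mM KCl, 1 mM CaCl2 and BSA. Started with pyrPG vesicles and read at ex 342/em 395 nm. Percent inhibition from initial fluorescence slopes at five concentrations. IC50 from a variable-slope sigmoidal dose-response fit.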

[7] = target: T7, Group 10 secretory phospholipase A2 (Homo sapiens, UniProt O15496); assay: Inhibition of human group 10 sPLA2 by fluorescence assay
T7 sequence (O15496 whole entry): T3 sequence (whole entry)

[8] = target: T8, Phospholipase A2 group V (Homo sapiens) (UniProt P39877); assay: Inhibition of human group 5 sPLA2 at […] by fluorescence assay
T8 sequence (whole entry): T2 sequence (P39877 whole entry)

[9] = target: T9, Phospholipase A2, membrane associated (Homo sapiens) (UniProt P14555); assay: Inhibition of human group 2A sPLA2 at […] by fluorescence assay
T9 sequence (whole entry): T1 sequence (P14555 whole entry)

Structure (SMILES)	IC50 [1] [µM]	IC50 (Phospholipase A2 group V [2]) [µM]	inhibition [3] [%]	IC50 [4] [µM]	IC50 (Phospholipase A2 group V [5]) [µM]	inhibition [6] [%]	IC50 [7] [µM]	inhibition [8] [%]	inhibition [9] [%]
CCCCCCCCCCCCCCCC(=O)N[C@@H](CC(C)C)C(=O)O	> 1.66	> 1.66							
CCCCCCCCCCCCCCC(=O)C(=O)N[C@@H](CC(C)C)C(=O)O	0.3	0.44	50	0.18	2.6	58			
CCCCCCCCCCCCCCC(=O)C(=O)N[C@@H](Cc1ccccc1)C(=O)O	> 1.66	> 1.66					> 1.66		
CCCCCCCCCCCCCCC(=O)C(=O)NCC(=O)O	4.2		23					43	
CCCCCCCCCCCCCCC(=O)C(=O)N[C@H](CC(C)C)C(=O)O	1.75	1.5					> 1.66		
CCCCCCCCCCCCCCC(=O)C(=O)NCCC(=O)O	5.6		18					47	
CCCCCCCCCCCCCCC(=O)C(=O)NCCCCC(=O)O	11.7		7					49	
CCCCCCCCCCCCCCC(=O)C(=O)NCC(=O)OC			22					9	3
